Results on 101 molecules are retold here after PubChem BioAssay AID463111 (Johns Hopkins Ion Channel Center, 2010).

Structures are written as SMILES. Screen size: about 310,000 compounds; about 2,800 (0.9%) were called active.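 The calls were made as follows: active = B-score of the integrated calcium signal more than 4 SD below the library mean, with starting fluorescence not abnormally high; inactive = the rest.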 What follows is part of a selection rich in actives, with near analogues and random picks from the rest.

This experiment is described as follows: RGS4 potentiators or activators, primary screen, cell-based, HEK293 M3R inducible RGS4, calcium flux (AID 463111).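 As to B-score: negative B-score means reduced calcium response which marks RGS4 activation or potentiation.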 As to conditions: HEK293 M3R/inducible RGS4, carbachol calcium flux Fluo4, at 10 µM; stronger effect = lower value. The method in brief:
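test system = M3R-expressing HEK293 line, RGS4 induced by doxycycline | probe or stimulus = carbachol at ECmax as muscarinic agonist stimulus | timing = dye loading 30 min 37 °C, buffer rest 30 min RT | signal = calcium dye Fluo4 fluorescence | evaluation = B score from integrated fluorescence ratio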
In general terms: Calcium flux is commonly read through the fluorescence of an indicator in the cells.
With `CC(NCCc1ccc(S(N)(=O)=O)cc1)C(=O)NCc1ccccc1` (stereo unspecified), the B-score entry is “inactive”. In the case of `COc1ccc(C(CC(=O)c2ccccc2)S(=O)(=O)c2ccccc2)cc1` (stereo unspecified) it was “inactive”. Under `COc1cnc(SCc2ccc(Cl)c(Cl)c2)nc1Cl` stands -7.01 (active); under `CC(C)Oc1ccc(CN2CCC(n3nccc3NC(=O)c3cccnc3)CC2)cc1`, “inactive”.

With `Nc1nc(NC(=O)/C=C/c2ccc(F)cc2)nn1-c1ccccc1`, the B-score entry is “inactive”. In the case of `CCn1ccnc1CN1CCCC(C(=O)c2ccc3c4c(cccc24)CC3)C1` (stereo unspecified) it was “inactive”. `CCCN(c1ccc(C)cc1)c1nc(=O)c2cccnc2s1`: the B-score result is “inactive”. As for `CCCc1ccc(OCc2ccc(C(=O)N/N=C/c3cccc([N+](=O)[O-])c3)o2)c(OC)c1`, the B-score entry was “inactive”. In the case of `Nc1cc(N)nc(SCc2ccc(Cl)cc2)n1`, the B-score entry is “inactive”.

As for `CCCCCOc1ccc(CSC2=NCCN2)cc1[N+](=O)[O-]`, the B-score result is “inactive”.

Consider `C=CCn1c(SCc2ccc(Cl)c(Cl)c2)nnc1C(CO)NC(=O)c1ccc(OC)cc1` (stereo unspecified), for which the B-score result was “inactive”.

For `CCc1c(C)sc(NC(=O)c2cccs2)c1C(N)=O`, the B-score entry was “inactive”. Turning to `O=C(Oc1ccc(-c2nnco2)cc1)c1ccc(F)c(S(=O)(=O)N2CCOCC2)c1`, the B-score was -7.43 (active). On to `COc1ccc(CN2CC[C@H]3C=CC[C@@H](C(=O)N4CCOCC4)[C@H]3C2=O)cc1OC`, for which the B-score entry was “inactive”. With `COCCCNC(=S)NC(=O)c1ccccc1`, the B-score result was “inactive”.

Regarding `COC(=O)c1ccccc1Sc1c(/C=N/OCc2ccc(Cl)cc2)c(C(F)(F)F)nn1C`, the B-score is -7.48 (active). In the case of `COc1ccc(Nc2nc(-c3cccnc3)nc3ccccc23)cn1` it was “inactive”. Under `COc1ccc(C(=O)N(C)CC(O)c2ccccc2)cc1OC1CCN(C(C)=O)CC1` (stereo unspecified) stands “inactive”; under `COc1ccccc1CNC(=O)C1CCN(C(=O)[C@@H]2Cc3ccccc3CN2)CC1`, “inactive”.

Turning to `COc1ccc(N(CC(=O)Nc2cc(OC)ccc2OC)S(=O)(=O)c2c(C)noc2C)cc1`, the B-score result is “inactive”. In the case of `CCOC(=O)c1ccc(-n2c(CCC(=O)O)ccc2-c2ccccc2)cc1` it was “inactive”; in that of `CN(C)C(=O)c1nc2ccc(Cl)cn2c1CNCc1cccc(OC(F)(F)F)c1`, “inactive”; in that of `COc1ccc(CN2CCCC(C(=O)c3ccc(Cl)cc3)C2)cc1Cn1cncn1` (stereo unspecified), -10.3 (active).

For the molecule `CCCC(=O)NC(Nc1ccccc1OC)C(Cl)(Cl)Cl` (stereo unspecified), the B-score entry was “inactive”. For `CN1CCN(C(=O)N2c3ccccc3CCc3ccccc32)CC1`, the B-score is -9.54 (active).

In the case of `N#Cc1ccc(/C=C2\CCn3c2nc2cc(C(=O)O)ccc2c3=O)cc1`, the B-score entry is “inactive”. In the case of `CCOc1ccccc1NC(=O)C1CCCN(S(=O)(=O)c2ccccc2)C1` (stereo unspecified), the B-score result is “inactive”. As for `Cc1ccc(OC(=O)c2ccccc2C(=O)OCC(F)(F)C(F)F)cc1`, the B-score result is “inactive”. For `CC(C)(C)c1ccc(/C=C/C(=O)Nc2ncccn2)cc1`, the B-score result is “inactive”. In the case of `CN1C2CCC1CC(NC(=O)c1ccc([N+](=O)[O-])cc1)C2` (stereo unspecified) it was “inactive”; in that of `Cc1nnc(SCC(=O)NNC(=O)c2ccc(Cl)cc2)n1CC1CCCO1` (stereo unspecified), “inactive”. Consider `Cc1cc(NC(=O)CCN2CCN(Cc3ccccc3)CC2)ccc1Br`, for which the B-score entry is “inactive”.

As to `Cn1nccc1C(=O)NC1CCCc2c1cnn2-c1ccccc1F` (stereo unspecified), the B-score result was “inactive”. As to `CCCCn1c(N)c(N(CC)C(=O)c2ccccc2C(F)(F)F)c(=O)[nH]c1=O`, the B-score entry is “inactive”. In the case of `Cc1ccc(CN(C)Cc2cc(=O)oc3cc(C)c(Cl)cc23)cc1` it was “inactive”. In the case of `CN(C(=O)CN1C(=O)CCSc2ccc(S(=O)(=O)N3CCCC3)cc21)c1ccccc1` it was “inactive”; in that of `Cc1ccc(OS(=O)(=O)c2ccc(-c3csc(C)n3)s2)c(C)c1`, -9.64 (active); in that of `COCCCNc1nc2ccccc2nc1NS(=O)(=O)c1ccc(F)cc1`, “inactive”. On to `CCOC(=O)C1(Cc2ccccc2C)CCCN(C(=O)c2ccc(COC)o2)C1` (stereo unspecified), for which the B-score entry was “inactive”. For the molecule `COc1ccccc1C(=O)NC(=S)Nc1ccccc1N1CCCCC1`, the B-score result was “inactive”.

As to `O=C(NCCN1CCOCC1)c1ccc(/C=C2\Sc3ccccc3N(Cc3ccc(F)cc3)C2=O)cc1`, the B-score entry was “inactive”.

On to `O=C(NCCCCc1ccccc1)C1CC(c2ccc([N+](=O)[O-])cc2)=NO1` (stereo unspecified), for which the B-score entry was “inactive”. Under `CCOC(=O)c1c(NC(=S)Nc2ccccc2)sc2c1CCN(C)C2` stands “inactive”. As for `COc1ccc(OCc2cc(C(=O)N3CCCC3)no2)c2ccccc12`, the B-score was -7 (active). In the case of `CCOc1ccccc1NC(=O)Cn1ncc2ccc([N+](=O)[O-])cc21` it was “inactive”; in that of `COc1cc(CN2CCCC(C(=O)c3ccc(SC)cc3)C2)cc(Cl)c1O` (stereo unspecified), “inactive”; in that of `CCCCCCOc1ccc(OC(=O)c2cccnc2)cc1`, “inactive”. Under `CCC1C=C(c2ccccc2)C=CN=C1N(CC)CC` (stereo unspecified) stands -10.2 (active); under `COc1cc(NC(=S)NCCSc2ccc(C)cc2)cc(OC)c1`, “inactive”; under `O=C(c1ccc(-n2cnnn2)cc1)N1CCN(C(c2ccccc2)c2ccccc2)CC1`, -7.43 (active). Under `Cc1cc(NC(=O)COC(=O)c2ccc(F)c(S(=O)(=O)N3CCOCC3)c2)no1` stands “inactive”; under `COc1ccc(NC(=O)c2cc3nc(-c4ccccc4)cc(C)n3n2)cc1OC`, “inactive”. As to `COc1cccc(NC(=O)N2C3CCCC2CC(NC(C)=O)C3)c1` (stereo unspecified), the B-score entry is “inactive”. Regarding `N/C(=N\OC(=O)COc1ccc([N+](=O)[O-])cc1)c1ccc(Br)cc1`, the B-score result was “inactive”. Under `CCC1CCCCN1CCCNC(=O)Cn1nc(-c2ccccc2)ccc1=O` (stereo unspecified) stands “inactive”; under `Cc1ccc(-c2nn(-c3ccccc3)cc2/C=C2\SC(=S)N(CCCCCC(=O)O)C2=O)o1`, -7.93 (active). Take `COc1ccc(CNC(=O)C(c2ccc(O)cc2)N(Cc2ccco2)C(=O)c2snc(C(N)=O)c2N)cc1` (stereo unspecified): the B-score entry was “inactive”. In the case of `CCc1ccc(OCC(=O)N(Cc2ccccc2)C2CCS(=O)(=O)C2)cc1` (stereo unspecified) it was “inactive”; in that of `COCCCNC(=O)CNC(=O)c1nn(-c2ccc(OC)cc2)c(=O)c2ccccc12`, “inactive”; in that of `COc1ccc(C(=O)/C=C/c2ccc(-c3ccccc3)cc2)cc1CSCC(=O)O`, -7.93 (active). With `CCC(C)c1ccc(NC(=S)NCc2ccccn2)cc1` (stereo unspecified), the B-score result is “inactive”.

As to `CCOc1ccc(C(CC(=O)O)NC(=O)Cc2ccccc2)cc1OC` (stereo unspecified), the B-score result was “inactive”. Under `COc1ccccc1NC(=O)N1CCCC1C(=O)NCc1cccs1` (stereo unspecified) stands “inactive”. With `CCC(c1nnnn1C1CCCC1)N1CCN(C(=O)c2ccco2)CC1` (stereo unspecified), the B-score entry was “inactive”.

For `COc1cccc(OC)c1C(=O)OCC(=O)/C(C#N)=C(\C)N`, the B-score entry was “inactive”. As to `CC[n+]1c(C)n(-c2ccccc2)c2ccc(NC(C)=O)cc21`, the B-score result was “inactive”. Take `COc1cccc2sc(N(CCCN(C)C)C(=O)CCS(=O)(=O)c3ccccc3)nc12`: the B-score entry was “inactive”. In the case of `O=C(CCN1C(=O)C2C3CCC(C3)C2C1=O)Nc1ccc(Cl)cc1Cl` (stereo unspecified) it was “inactive”. For `Cc1nn(CC(=O)Nc2ccc(C#N)cc2)c(C)c1[N+](=O)[O-]`, the B-score entry was “inactive”. Under `COC(=O)c1ccc(CN2CCC(CO)(Cc3ccc(OC)cc3)CC2)cc1` stands -8.7 (active). In the case of `Cc1ccc(-c2nc(-c3cccnc3)sc2CC(=O)Nc2ccc(C)c(Cl)c2)cc1` it was “inactive”; in that of `CN1C=CC=C/C1=C1\SC(=S)N(Cc2ccccc2)C1=O`, -9.24 (active). Under `Cc1ccc(S(=O)(=O)NCc2ccc(C(=O)NC3CCC(C)CC3)cc2)cc1` (stereo unspecified) stands “inactive”. Consider `O=C(CCC1CCN(C(=O)c2cccc(Cl)c2F)CC1)Nc1ccccc1`, for which the B-score result was “inactive”.

As to `CCOC(=O)C1C(c2ccc(OC)c(OC)c2)c2c([nH][nH]c2=O)CC1(C)O` (stereo unspecified), the B-score entry was “inactive”. In the case of `O=C(COC(=O)c1cnccn1)Nc1ccc(Cl)cc1C(F)(F)F` it was “inactive”; in that of `CCc1c(C)sc(NC(=O)c2ccc(Br)o2)c1C(=O)OC`, -10.4 (active); in that of `CS(=O)(=O)Nc1ccc(C(=O)N2CCCC2)cc1`, “inactive”. In the case of `COc1ccc(C2c3ccc(O)cc3Oc3ncn(CCCO)c(=N)c32)cc1OC` (stereo unspecified) it was “inactive”; in that of `Clc1ccc(COn2c(-c3ccc(Cl)cc3Cl)nc3ncccc32)cc1`, -8.26 (active); in that of `CCc1cccc(C)c1NS(=O)(=O)c1c(C)nc2sccn2c1=O`, “inactive”. In the case of `O=C(NCCCN1CCOCC1)c1ccc2c(c1)N(Cc1cccc(F)c1)C(=O)c1ccccc1S2` it was “inactive”; in that of `CCCCOc1ccc(CSC(=N)N)cc1[N+](=O)[O-]`, -7.06 (active); in that of `COc1cc(/C=C(\C#N)c2nc3c(s2)CC(C)CC3)ccc1O` (stereo unspecified), “inactive”.

On to `O=C(COc1ccc(Cl)cc1[N+](=O)[O-])N1CCCCC1`, for which the B-score entry is “inactive”.

In the case of `Oc1ccccc1N1CCN(c2ncnc3sc(-c4ccccc4)cc23)CC1`, the B-score is -9.36 (active). Under `CCCn1c(SCC(=O)c2ccc3c(c2)OCCO3)nnc1C(C)C` stands “inactive”; under `O=C(NCc1ccccc1)[C@H]1C[C@@H]1[C@H](NP(=O)(c1ccccc1)c1ccccc1)c1ccccc1`, “inactive”; under `Cc1ccccc1C(=O)NC(=S)NC1CC1`, “inactive”. `CC(=O)c1cccc(CN2CCC(CO)(Cc3ccccc3)CC2)c1`: the B-score entry is “inactive”. In the case of `COc1ccc(C(=O)NC2CCCc3c2cnn3-c2cccc(C)c2C)c(OC)n1` (stereo unspecified) it was -10.2 (active); in that of `O=C(NCc1ccco1)/C(=C/c1cccc([N+](=O)[O-])c1)NC(=O)c1ccco1`, “inactive”; in that of `O=C(NC(Cc1ccccc1)C(=O)N1CCCC(C(F)(F)F)C1)c1ccccc1` (stereo unspecified), “inactive”. For the molecule `CCOC(=O)CNC(=O)N1c2ccccc2Sc2ccccc21`, the B-score result is “inactive”. In the case of `Cc1ccc(NS(=O)(=O)c2c(C)[nH]c(C)c2C(=O)N2CCCCC2)c(C)c1` it was “inactive”; in that of `O=C(c1ccc(F)c(S(=O)(=O)N2CCOCC2)c1)N(CCc1ccccc1)Cc1ccccc1`, “inactive”; in that of `Cc1nc(N2CCN(c3ccccn3)CC2)c2c(C)c(C(=O)Nc3ccc(F)cc3)sc2n1`, -9.74 (active). In the case of `CCN(CC)CCN(C(=O)c1ccc(S(=O)(=O)N2CCOCC2)cc1)c1nc2cc3c(cc2s1)OCCO3` it was “inactive”; in that of `CC(C)c1nnc(NC(=O)COC(=O)/C=C/c2ccc([N+](=O)[O-])cc2)s1`, “inactive”; in that of `O=C(NCc1ccncc1)C(=O)NCC1OCCN1S(=O)(=O)c1ccc(Br)cc1` (stereo unspecified), “inactive”.

Take `Cc1cc2c(cc1S(=O)(=O)CCC(=O)NCc1ccccc1)OCC(=O)N2`: the B-score entry is “inactive”.
